# TbMetRS inhib: blocks T. brucei methionyl-tRNA synthetase activity; purified T. brucei MetRS, ATP depletion, Kinase-Glo luminescence; inhibition, % at 11.9 µM; hit rate 0.4% among 360,000;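 active = inhibition above a per-plate cutoff of the control wells' mean inhibition plus 3 SD, cut at about 5.5% in these data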
#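 Test system – parasite MetRS enzyme · Reagent – substrates ATP, L-methionine and bulk Escherichia coli tRNA · Doses – 11.9 µM compound single dose, 0.9% DMSO · Times – 15 min enzyme-compound preincubation, 2 h reaction, 10 min detection, 25 °C · Signal – Kinase-Glo luminescence, ATP depletion format · Controls – DMSO-only wells as low control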
# PvdQ inh: blocks Pseudomonas aeruginosa PvdQ acylase activity; AID 488965; inhibition, % at 10 µM; purified PvdQ acylase, fluorescence plate reader; hit rate 0.063% among 340,000; in the data active = inhibition above about 30%, passing the limit was not always enough
# CAL PDZ FP-1: inhibitors of human CAL PDZ peptide binding; Q9HD26; purified CAL PDZ, TMR-peptide fluorescence polarization, 1 h; hit rate 0.92% among 300,000; inhibition, % at 24.9 µM;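 active = mean inhibition of at least 30% with at least half of replicates also reaching 30%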
# DYRK1A inh: blocks rat Dyrk1A kinase activity | Q63470 | ADP-Glo luminescence, NFATc1 peptide | inhibition, % at 12.5 µM | hit rate 0.43% among 310,000; in the data active = inhibition above about 50%
# CAL PDZ FP-2: human CAL PDZ-peptide interaction inhibition; purified CAL PDZ, TMR-peptide fluorescence polarization, 1 h; inhibition, % at 20 µM; hit rate 0.02% among 330,000; AID 504414;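 active = highest replicate inhibition of at least 40%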
#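 Material: tagged CAL PDZ domain; buffer or medium: 25 mM sodium phosphate pH 7.4, 150 mM NaCl, TCEP, IgG, Thesit; compound dosing: single point, 20 µM; schedule: 1 h incubation at room temperature before polarization reading; measured by: FP readout, S and P plane fluorescence; read-out basis: percent inhibition from loss of millipolarization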
# CDK5 inh: blocks human CDK5/p35 kinase activity; Recombinant CDK5/p35, ADP-Glo luminescence, 60 min; inhibition, % at 10 µM; hit rate 0.01% among 330,000; AID 488839;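 active = highest replicate inhibition of at least 50% and at least 75% of replicates reaching 50%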
# Target sequence (Q00535 whole entry, looked up): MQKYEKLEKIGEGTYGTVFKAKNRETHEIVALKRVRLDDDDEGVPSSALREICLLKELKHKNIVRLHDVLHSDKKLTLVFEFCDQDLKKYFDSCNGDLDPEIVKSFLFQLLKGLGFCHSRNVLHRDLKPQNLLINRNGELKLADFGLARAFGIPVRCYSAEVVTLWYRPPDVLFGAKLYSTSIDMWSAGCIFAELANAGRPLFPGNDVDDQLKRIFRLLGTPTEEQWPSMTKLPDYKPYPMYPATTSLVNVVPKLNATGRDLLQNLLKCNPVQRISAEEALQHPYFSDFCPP
# Target sequence (Q15078 whole entry, looked up): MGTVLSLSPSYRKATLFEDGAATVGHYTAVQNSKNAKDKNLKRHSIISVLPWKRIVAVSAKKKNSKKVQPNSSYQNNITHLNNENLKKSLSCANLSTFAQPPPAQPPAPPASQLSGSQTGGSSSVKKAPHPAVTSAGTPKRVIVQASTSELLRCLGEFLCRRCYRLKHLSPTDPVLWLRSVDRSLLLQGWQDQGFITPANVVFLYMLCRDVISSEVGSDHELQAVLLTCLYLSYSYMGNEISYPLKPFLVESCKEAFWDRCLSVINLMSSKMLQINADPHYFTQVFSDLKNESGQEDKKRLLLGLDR
# Numbers stand for hits; i = inactive; nt = no result given; + = active, no number. In the library only some 1.4% were active in any assay of this set; here they are far more common.
SMILES,TbMetRS inhib,PvdQ inh,CAL PDZ FP-1,DYRK1A inh,CAL PDZ FP-2,CDK5 inh
Cc1cc(C(=O)NCC2COc3ccccc3O2)c2ccccc2n1 (stereo unspecified),i,i,62,nt,i,i
O=c1cc(-c2ccc(O)cc2)oc2c1ccc1ccccc12,i,i,i,nt,i,i
COC(=O)[C@H](CC(C)C)NC(=O)NCCC1=CCCCC1,i,i,76,i,i,i
CCc1ccccc1N(CC(=O)NCCc1ccccc1)C(=O)CCC(=O)Nc1ccccn1,i,i,65,i,i,i
O=C(/C=C/c1cccs1)c1cc(Cl)ccc1O,i,77,nt,i,i,i
C=CCOC(=O)c1ccc(-n2cncn2)nc1,i,i,i,i,i,i
NS(=O)(=O)c1ccc(-c2ccc(C=O)o2)cc1,i,i,i,i,i,i
Cc1ccc(C(C)C)cc1OCCn1cncn1,i,i,66,i,nt,i
Cc1ccc2[nH]c3c(c2c1)CN(C(=O)CN1CCCc2ccccc21)CC3,i,i,58,i,i,nt
Cc1nn(-c2ccccc2)c2c1C(c1ccccc1)C(C#N)=C(N)O2 (stereo unspecified),i,i,i,i,i,i
Cc1ccc(NS(=O)(=O)c2ccc(C(=O)NC3CCN(Cc4ccccc4)CC3)cc2)cc1,i,i,nt,i,i,i
O=C(O)c1cn[nH]c1-c1cccc([N+](=O)[O-])c1,i,i,61,i,i,i
COc1ccccc1NC(=O)C(=O)N/N=C(\C)CC(=O)Nc1ccccc1C(F)(F)F,i,i,44.4,i,i,i
CCc1nc2ccc(C(=O)NCCCn3ccnc3)cn2c1N(C)CCCc1ccccc1,i,nt,nt,nt,nt,nt
O=C(N/N=C/c1ccoc1)c1ccccc1Br,i,i,39,i,i,i
Cc1cc(-c2n[nH]c(=S)n2-c2ccccc2C)cs1,i,i,62,i,i,i
CC(C(=O)NC1CCCC1)n1c(C2CC2)nc2ccccc21 (stereo unspecified),i,nt,nt,nt,nt,nt
COc1ccc(CNC(=O)CCS(=O)(=O)c2ccc3nc(C)sc3c2)cc1,i,nt,nt,nt,nt,nt
CCOC(=O)/C(C#N)=C/c1ccc(OCC(=O)Nc2ccc(OC)cc2)c(OC)c1,i,i,74.6,i,i,i
N#Cc1c(N)c(C#N)c(-c2ccc3c(c2)OCO3)c2c1CCCC2,i,i,i,i,nt,i
CCCc1cc(-c2[nH]ncc2-c2ccc(C(=O)OCC)o2)c(O)cc1O,i,i,i,i,i,i
Cc1c(C(=O)C(=O)NCCCn2ccnc2)c2ccccc2n1C,i,i,36,nt,i,i
COc1ccc(CCNC(=O)c2cccc(S(=O)(=O)N3CCc4ccccc4C3)c2)cc1,i,44,i,i,i,i
NS(=O)(=O)c1ccc(Nc2nc(-c3ccc(F)cc3)cs2)cc1,i,i,i,i,i,i
COc1cc([N+](=O)[O-])cc(/C=N/NC(=O)Cn2cncn2)c1O,i,i,48,i,i,i
SMILES,TbMetRS inhib,PvdQ inh,CAL PDZ FP-1,DYRK1A inh,CAL PDZ FP-2,CDK5 inh
CSc1ccc(S(=O)(=O)NCc2ccccc2Cl)cc1,i,i,nt,i,i,i
COc1cc(NC(=S)N2CCN(S(=O)(=O)c3ccc(F)cc3)CC2)cc(OC)c1,i,i,48,i,i,i
Cc1ccc(N2C(=O)CC(N(O)C3CC(=O)N(c4ccc(C)cc4)C3=O)C2=O)cc1 (stereo unspecified),i,i,59,i,i,i
O=C(Cc1ccc(Br)cc1)OCC(=O)c1ccc[nH]1,i,i,44.4,i,i,i
Cc1ccc(S(=O)(=O)NC(CC(C)C)C(=O)N2CCOCCOCCOCC2)cc1 (stereo unspecified),i,i,i,i,i,i
CCOC(=O)/C(C#N)=C/c1ccc(OCC(=O)Nc2ccc(C)c(C)c2)c(OC)c1,i,i,i,i,i,nt
C=CCOc1ccc(Br)cc1CNC(C)(C)CO,i,i,i,i,i,i
O=CN(c1ccccc1)c1ccc2ccccc2c1,i,79,i,i,i,i
C[C@H](NC(=O)N1CCn2c1nc1ccccc12)C(=O)NC1CC1,i,i,i,i,i,i
Cn1c(=O)c2[nH]c(NN=Cc3ccccc3)nc2n(C)c1=O,i,i,94,i,i,i
CC1CN(C(=O)CSc2nc(N)c(NC(=O)c3ccc(C(F)(F)F)cc3)c(=O)[nH]2)CC(C)O1 (stereo unspecified),i,nt,nt,nt,nt,nt
CC(C)CCNC1c2ccccc2C(=O)N1Cc1ccccc1 (stereo unspecified),i,i,88,i,nt,i
Cc1onc(-c2ccccc2)c1C(=O)OCC(=O)c1ccc[nH]1,i,nt,nt,nt,nt,nt
CCCCn1c(O)c(N=Nc2ccccc2O)c2ccccc21,i,i,37,i,i,i
CC(=O)NC(c1ccc(F)c(F)c1)c1nc(-c2cc3ccccc3o2)cs1 (stereo unspecified),i,nt,nt,nt,nt,nt
COc1ccc(C(=O)Nc2ccccn2)cc1S(=O)(=O)N1CCOCC1,i,i,i,i,i,i
Clc1ccccc1C1=Nn2c(nnc2-c2ccco2)SC1,i,nt,nt,nt,nt,nt
COc1cccc(CNC(=O)c2cc3c(c(-c4cccc(-c5cccc(C#N)c5)c4)n2)[C@H](CCO)N(S(=O)C(C)(C)C)C3)c1 (stereo partly specified),i,nt,nt,nt,nt,nt
COc1ccc(CCN(C)C(=O)c2c(C)nn(CC(C)C)c2Cl)cc1OC,i,i,103.5,i,i,i
COc1ccc(-n2nc(C(=O)NCC(=O)N(C)Cc3ccccc3)c3ccccc3c2=O)cc1,i,i,38,i,i,i
COc1ccc(-c2onc3ccc(Br)cc23)cc1,i,34,i,i,i,i
COC1=CC(=O)OC(c2ccc(C(F)(F)F)cc2)C1 (stereo unspecified),i,nt,nt,nt,nt,nt
O=C(NNc1cc(N2CCCC2)nc(N2CCCC2)n1)c1ccc([N+](=O)[O-])cc1,i,i,30,i,i,i
O=C(O)C1=CCC(c2ccc(Cl)c(Cl)c2)N(S(=O)(=O)c2ccc(F)cc2)C1c1cccc(F)c1 (stereo unspecified),i,nt,nt,nt,nt,nt
CC(C)C1C(=O)N(Cc2cn(CC3CCCCC3)nn2)CCS(=O)(=O)N1Cc1ccc(-c2cccc(CO)c2)cc1 (stereo unspecified),i,nt,nt,nt,nt,nt
C[N+](C)(C)CCCN(Cc1ccc2c(c1)OCO2)C(=O)NC1CCCCC1,i,i,41,nt,i,i
Cc1[nH]c2ccccc2c(=O)c1CN1CCCCC1,i,i,i,i,i,i
COc1ccc(/C=C/CN2CCCC(CO)(Cc3cccc(Cl)c3)C2)cc1 (stereo unspecified),i,i,54,i,i,i
